# Tested on: Fibroblast
# Assay: Multiplex assay against human fibroblast
# Format: toxicity, cell-based
# Outline: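 Hoechst33342, BioTracker Green Microtubule Cytoskeleton Dye, MitoTracker Red and Annexin V Alexa Fluor 680 were added to live cells at seeding, and imaging on a CQ1 microscope at 37°C and 5% CO2 followed compound addition. Gating by CellPathfinder machine learning separated cells into Hoechst high-intensity objects or normal cells, then normal cells into healthy, pyknosed or fragmented nuclei, then pyknosed cells into mitotic or apoptotic. Per cents of healthy-nucleus cells are reported for the tubulin, mitochondrial-mass and membrane-permeability phenotypes.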
# [1] = 12 h, 1 µM, compound concentration 1 uM, replicate 1
# [2] = 12 h, 1 µM, compound concentration 1 uM, replicate 2
# [3] = 12 h, 10 µM, compound concentration 10 uM, replicate 1
# [4] = 12 h, 10 µM, compound concentration 10 uM, replicate 2
# [5] = 24 h, 1 µM, compound concentration 1 uM, replicate 1
# [6] = 24 h, 1 µM, compound concentration 1 uM, replicate 2
# [7] = 24 h, 10 µM, compound concentration 10 uM, replicate 1
# [8] = 24 h, 10 µM, compound concentration 10 uM, replicate 2
# [9] = 48 h, 1 µM, compound concentration 1 uM, replicate 1
# [10] = 48 h, 1 µM, compound concentration 1 uM, replicate 2
# [11] = 48 h, 10 µM, compound concentration 10 uM, replicate 1
# [12] = 48 h, 10 µM, compound concentration 10 uM, replicate 2
smiles,measurement,setting,value
CN1CCC[C@@H]1CCO[C@](C)(c1ccccc1)c1ccc(Cl)cc1.O=C(O)/C=C/C(=O)O [CLEMASTINE FUMARATE],Population Apoptotic (%),[1],61%
same,Population Fragmented Nuclei (%),[1],35%
same,Population Healthy Nuclei (%),[1],39%
same,Population Hoechst High Intensity Objects (%),[1],20%
same,Population Membrane Permeable-Phenotype (%),[1],13%
same,Population Mitochondria Different-Phenotype (%),[1],10%
same,Population Mitotic Cells (%),[1],38%
same,Population Normal (%),[1],79%
same,Population Pyknosed Nuclei (%),[1],24%
same,Population Tubulin-Different-Phenotype (%),[1],37%
same,Total Cell Count,[1],92
same,Population Apoptotic (%),[2],50%
same,Population Fragmented Nuclei (%),[2],15%
same,Population Healthy Nuclei (%),[2],76%
same,Population Hoechst High Intensity Objects (%),[2],1%
same,Population Membrane Permeable-Phenotype (%),[2],3%
same,Population Mitochondria Different-Phenotype (%),[2],6%
same,Population Mitotic Cells (%),[2],50%
same,Population Normal (%),[2],98%
same,Population Pyknosed Nuclei (%),[2],7%
same,Population Tubulin-Different-Phenotype (%),[2],3%
same,Total Cell Count,[2],78
same,Population Apoptotic (%),[3],69%
same,Population Fragmented Nuclei (%),[3],26%
same,Population Healthy Nuclei (%),[3],43%
same,Population Hoechst High Intensity Objects (%),[3],10%
same,Population Membrane Permeable-Phenotype (%),[3],11%
same,Population Mitochondria Different-Phenotype (%),[3],49%
same,Population Mitotic Cells (%),[3],30%
same,Population Normal (%),[3],90%
same,Population Pyknosed Nuclei (%),[3],29%
same,Population Tubulin-Different-Phenotype (%),[3],77%
same,Total Cell Count,[3],160
same,Population Apoptotic (%),[4],85%
same,Population Fragmented Nuclei (%),[4],19%
same,Population Healthy Nuclei (%),[4],41%
same,Population Hoechst High Intensity Objects (%),[4],21%
same,Population Membrane Permeable-Phenotype (%),[4],6%
same,Population Mitochondria Different-Phenotype (%),[4],86%
same,Population Mitotic Cells (%),[4],14%
same,Population Normal (%),[4],78%
same,Population Pyknosed Nuclei (%),[4],38%
same,Population Tubulin-Different-Phenotype (%),[4],40%
same,Total Cell Count,[4],46
same,Population Apoptotic (%),[5],63%
same,Population Fragmented Nuclei (%),[5],36%
same,Population Healthy Nuclei (%),[5],50%
same,Population Hoechst High Intensity Objects (%),[5],32%
same,Population Membrane Permeable-Phenotype (%),[5],20%
same,Population Mitochondria Different-Phenotype (%),[5],17%
same,Population Mitotic Cells (%),[5],36%
same,Population Normal (%),[5],67%
same,Population Pyknosed Nuclei (%),[5],13%
same,Population Tubulin-Different-Phenotype (%),[5],60%
same,Total Cell Count,[5],118
same,Population Apoptotic (%),[6],18%
same,Population Fragmented Nuclei (%),[6],14%
same,Population Healthy Nuclei (%),[6],70%
same,Population Hoechst High Intensity Objects (%),[6],0%
same,Population Membrane Permeable-Phenotype (%),[6],5%
same,Population Mitochondria Different-Phenotype (%),[6],13%
same,Population Mitotic Cells (%),[6],81%
same,Population Normal (%),[6],99%
same,Population Pyknosed Nuclei (%),[6],15%
same,Population Tubulin-Different-Phenotype (%),[6],6%
same,Total Cell Count,[6],107
same,Population Apoptotic (%),[7],78%
same,Population Fragmented Nuclei (%),[7],34%
same,Population Healthy Nuclei (%),[7],48%
same,Population Hoechst High Intensity Objects (%),[7],16%
same,Population Membrane Permeable-Phenotype (%),[7],9%
same,Population Mitochondria Different-Phenotype (%),[7],76%
same,Population Mitotic Cells (%),[7],21%
same,Population Normal (%),[7],83%
same,Population Pyknosed Nuclei (%),[7],17%
same,Population Tubulin-Different-Phenotype (%),[7],85%
same,Total Cell Count,[7],190
same,Population Apoptotic (%),[8],76%
same,Population Fragmented Nuclei (%),[8],21%
same,Population Healthy Nuclei (%),[8],36%
same,Population Hoechst High Intensity Objects (%),[8],12%
same,Population Membrane Permeable-Phenotype (%),[8],26%
same,Population Mitochondria Different-Phenotype (%),[8],86%
same,Population Mitotic Cells (%),[8],23%
same,Population Normal (%),[8],87%
same,Population Pyknosed Nuclei (%),[8],41%
same,Population Tubulin-Different-Phenotype (%),[8],26%
same,Total Cell Count,[8],47
same,Population Apoptotic (%),[9],50%
same,Population Fragmented Nuclei (%),[9],46%
same,Population Healthy Nuclei (%),[9],45%
same,Population Hoechst High Intensity Objects (%),[9],27%
same,Population Membrane Permeable-Phenotype (%),[9],24%
same,Population Mitochondria Different-Phenotype (%),[9],2%
same,Population Mitotic Cells (%),[9],50%
same,Population Normal (%),[9],72%
same,Population Pyknosed Nuclei (%),[9],8%
same,Population Tubulin-Different-Phenotype (%),[9],42%
same,Total Cell Count,[9],136
same,Population Apoptotic (%),[10],0%
same,Population Fragmented Nuclei (%),[10],48%
same,Population Healthy Nuclei (%),[10],51%
same,Population Hoechst High Intensity Objects (%),[10],16%
same,Population Membrane Permeable-Phenotype (%),[10],11%
same,Population Mitochondria Different-Phenotype (%),[10],14%
same,Population Mitotic Cells (%),[10],0%
same,Population Normal (%),[10],83%
same,Population Pyknosed Nuclei (%),[10],0%
same,Population Tubulin-Different-Phenotype (%),[10],50%
same,Total Cell Count,[10],97
same,Population Apoptotic (%),[11],78%
same,Population Fragmented Nuclei (%),[11],38%
same,Population Healthy Nuclei (%),[11],45%
same,Population Hoechst High Intensity Objects (%),[11],24%
same,Population Membrane Permeable-Phenotype (%),[11],8%
same,Population Mitochondria Different-Phenotype (%),[11],72%
same,Population Mitotic Cells (%),[11],21%
same,Population Normal (%),[11],75%
same,Population Pyknosed Nuclei (%),[11],15%
same,Population Tubulin-Different-Phenotype (%),[11],83%
same,Total Cell Count,[11],197
same,Population Apoptotic (%),[12],75%
same,Population Fragmented Nuclei (%),[12],47%
same,Population Healthy Nuclei (%),[12],50%
same,Population Membrane Permeable-Phenotype (%),[12],3%
same,Population Mitochondria Different-Phenotype (%),[12],60%
same,Population Mitotic Cells (%),[12],25%
same,Population Pyknosed Nuclei (%),[12],2%
same,Population Tubulin-Different-Phenotype (%),[12],97%
same,Total Cell Count,[12],258

# From ChEMBL document CHEMBL4689842, “EUbOPEN Chemogenomics Library wave 1” (2021)
